Measurements reported in ChEMBL document CHEMBL3877306, “Triazole Ureas Act as Diacylglycerol Lipase Inhibitors and Prevent Fasting-Induced Refeeding” (J Med Chem, 2017).
pIC50: −log10 of the molar value. Active and inactive are the calls of the source. The calls are words filed in the database; no cut-off is given here.

Key:
[1] = target: T1, Monoacylglycerol lipase ABHD6 (Homo sapiens, UniProt Q9BV23); assay: Inhibition of human ABHD6 using 2-AG as natural substrate by fluorescence based assay
T1 sequence (Q9BV23 whole entry): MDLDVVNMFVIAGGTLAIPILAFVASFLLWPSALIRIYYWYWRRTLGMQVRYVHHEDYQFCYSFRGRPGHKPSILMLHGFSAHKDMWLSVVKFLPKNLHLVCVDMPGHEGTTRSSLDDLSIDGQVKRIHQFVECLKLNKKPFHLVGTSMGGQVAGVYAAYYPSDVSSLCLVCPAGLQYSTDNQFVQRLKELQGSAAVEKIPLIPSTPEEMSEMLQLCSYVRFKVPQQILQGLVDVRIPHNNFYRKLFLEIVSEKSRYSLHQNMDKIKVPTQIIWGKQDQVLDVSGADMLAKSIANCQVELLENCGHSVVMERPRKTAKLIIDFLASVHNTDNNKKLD
Method in brief: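 Coupled fluorescence assay: 2-AG hydrolysis detected via glycerol kinase, glycerol-3-phosphate oxidase and HRP (0.2 U/mL each), 0.125 mM ATP and 10 µM Amplifu Red. Conditions: 25 µM 2-AG, 0.5% acetonitrile, 5% DMSO, ABHD6 membrane protein 40 µg/mL final. n = 4.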

[2] = target: T2, Diacylglycerol lipase-alpha (Homo sapiens, UniProt Q9Y4D2); assay: Inhibition of full length recombinant human DAGLalpha expressed in HEK293T cell membranes using PNP butyrate as substrate by colorimetric assay; set-up: species or system HEK-293T
T2 sequence (Q9Y4D2 whole entry): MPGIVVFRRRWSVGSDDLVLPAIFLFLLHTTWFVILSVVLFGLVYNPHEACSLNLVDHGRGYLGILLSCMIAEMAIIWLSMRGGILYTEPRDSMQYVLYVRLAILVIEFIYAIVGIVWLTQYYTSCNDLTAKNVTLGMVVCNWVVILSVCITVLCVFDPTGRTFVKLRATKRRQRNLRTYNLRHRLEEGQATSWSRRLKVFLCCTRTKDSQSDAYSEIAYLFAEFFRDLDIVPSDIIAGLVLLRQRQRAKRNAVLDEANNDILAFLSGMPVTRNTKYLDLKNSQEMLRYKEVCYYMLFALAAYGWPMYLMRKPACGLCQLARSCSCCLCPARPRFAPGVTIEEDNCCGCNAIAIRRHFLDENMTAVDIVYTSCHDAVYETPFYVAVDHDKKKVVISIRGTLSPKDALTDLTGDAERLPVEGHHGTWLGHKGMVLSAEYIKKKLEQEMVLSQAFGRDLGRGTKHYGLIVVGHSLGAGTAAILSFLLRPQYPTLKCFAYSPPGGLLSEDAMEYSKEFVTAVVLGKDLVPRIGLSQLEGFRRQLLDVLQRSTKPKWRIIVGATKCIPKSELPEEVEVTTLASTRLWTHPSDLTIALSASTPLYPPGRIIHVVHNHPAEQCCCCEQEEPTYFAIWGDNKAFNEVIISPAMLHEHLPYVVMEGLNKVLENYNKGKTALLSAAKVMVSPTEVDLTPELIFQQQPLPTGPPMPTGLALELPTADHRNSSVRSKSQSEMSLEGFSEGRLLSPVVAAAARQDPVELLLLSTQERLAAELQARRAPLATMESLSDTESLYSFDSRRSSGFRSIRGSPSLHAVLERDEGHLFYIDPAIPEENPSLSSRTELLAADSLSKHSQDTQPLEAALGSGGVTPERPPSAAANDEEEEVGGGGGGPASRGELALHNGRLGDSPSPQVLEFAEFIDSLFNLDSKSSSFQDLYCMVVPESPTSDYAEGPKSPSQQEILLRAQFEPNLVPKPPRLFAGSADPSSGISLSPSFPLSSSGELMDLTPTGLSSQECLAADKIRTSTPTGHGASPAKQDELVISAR
Method in brief: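 Membranes from HEK293T cells transiently transfected with human DAGLα (PEI transfection, harvested at 72 h), used at 0.05 µg/µL final protein in 50 mM HEPES pH 7.2. Activity was read colorimetrically from para-nitrophenylbutyrate hydrolysis. n = 4, mean ± SEM.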

[3] = target: T3, Diacylglycerol lipase-beta (Mus musculus, UniProt Q91WC9); assay: Inhibition of recombinant mouse DAGLbeta expressed in HEK293T cell membranes using PNP butyrate as substrate by colorimetric assay; set-up: species or system HEK-293T
T3 sequence (Q91WC9 whole entry): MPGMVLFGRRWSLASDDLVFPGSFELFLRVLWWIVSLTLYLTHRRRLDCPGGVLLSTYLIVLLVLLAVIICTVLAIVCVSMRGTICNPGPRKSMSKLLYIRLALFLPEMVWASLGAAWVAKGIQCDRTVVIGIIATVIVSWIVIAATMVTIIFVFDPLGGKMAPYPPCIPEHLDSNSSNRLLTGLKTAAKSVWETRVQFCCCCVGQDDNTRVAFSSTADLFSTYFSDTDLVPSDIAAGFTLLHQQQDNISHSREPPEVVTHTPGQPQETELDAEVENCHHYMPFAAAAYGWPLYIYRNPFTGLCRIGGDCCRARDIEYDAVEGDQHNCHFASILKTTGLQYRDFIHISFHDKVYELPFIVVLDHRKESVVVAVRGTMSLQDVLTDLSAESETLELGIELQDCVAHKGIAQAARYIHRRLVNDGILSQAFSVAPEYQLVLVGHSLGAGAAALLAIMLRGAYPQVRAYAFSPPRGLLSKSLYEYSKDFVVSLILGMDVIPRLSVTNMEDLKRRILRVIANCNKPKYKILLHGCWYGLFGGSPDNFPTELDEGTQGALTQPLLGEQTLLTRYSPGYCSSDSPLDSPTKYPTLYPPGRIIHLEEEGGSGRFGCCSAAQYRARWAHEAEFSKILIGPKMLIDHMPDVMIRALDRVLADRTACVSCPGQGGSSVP
Method in brief: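 Membranes from HEK293T cells transiently transfected with mouse DAGLβ. Activity was read colorimetrically as hydrolysis of para-nitrophenylbutyrate surrogate substrate over a concentration range of inhibitor. n = 4, mean ± SEM.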

[4] = target: T2, Diacylglycerol lipase-alpha; assay: Inhibition of recombinant human DAGLalpha expressed in HEK293T cell membranes overexpressing MAGL using natural substrate 1-stearoyl-2-arachidonoly-sn-glycerol by fluorescence based assay; set-up: species or system HEK-293T
Method in brief: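 Real-time coupled fluorescence readout of glycerol release from hDAGLα-transfected HEK293T membranes (50 µg/mL final protein) with 100 µM SAG substrate. Added: 5 µg/mL MAGL-overexpressing membranes, 0.0075% (w/v) Triton X-100, 0.2 U/mL each glycerol kinase, glycerol-3-phosphate oxidase and HRP, 0.125 mM ATP, 10 µM Amplifu Red, 5% DMSO. n = 4.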

[5] = target: T4, Diacylglycerol lipase-alpha (Mus musculus, UniProt Q6WQJ1); assay: Inhibition of MB064 probe binding to DAGLalpha in mouse brain membrane proteome preincubated for 30 mins followed by MB064 probe addition measured after 20 mins by gel-based competitive activity based protein profiling assay; format: cell membranes
T4 sequence (Q6WQJ1 whole entry): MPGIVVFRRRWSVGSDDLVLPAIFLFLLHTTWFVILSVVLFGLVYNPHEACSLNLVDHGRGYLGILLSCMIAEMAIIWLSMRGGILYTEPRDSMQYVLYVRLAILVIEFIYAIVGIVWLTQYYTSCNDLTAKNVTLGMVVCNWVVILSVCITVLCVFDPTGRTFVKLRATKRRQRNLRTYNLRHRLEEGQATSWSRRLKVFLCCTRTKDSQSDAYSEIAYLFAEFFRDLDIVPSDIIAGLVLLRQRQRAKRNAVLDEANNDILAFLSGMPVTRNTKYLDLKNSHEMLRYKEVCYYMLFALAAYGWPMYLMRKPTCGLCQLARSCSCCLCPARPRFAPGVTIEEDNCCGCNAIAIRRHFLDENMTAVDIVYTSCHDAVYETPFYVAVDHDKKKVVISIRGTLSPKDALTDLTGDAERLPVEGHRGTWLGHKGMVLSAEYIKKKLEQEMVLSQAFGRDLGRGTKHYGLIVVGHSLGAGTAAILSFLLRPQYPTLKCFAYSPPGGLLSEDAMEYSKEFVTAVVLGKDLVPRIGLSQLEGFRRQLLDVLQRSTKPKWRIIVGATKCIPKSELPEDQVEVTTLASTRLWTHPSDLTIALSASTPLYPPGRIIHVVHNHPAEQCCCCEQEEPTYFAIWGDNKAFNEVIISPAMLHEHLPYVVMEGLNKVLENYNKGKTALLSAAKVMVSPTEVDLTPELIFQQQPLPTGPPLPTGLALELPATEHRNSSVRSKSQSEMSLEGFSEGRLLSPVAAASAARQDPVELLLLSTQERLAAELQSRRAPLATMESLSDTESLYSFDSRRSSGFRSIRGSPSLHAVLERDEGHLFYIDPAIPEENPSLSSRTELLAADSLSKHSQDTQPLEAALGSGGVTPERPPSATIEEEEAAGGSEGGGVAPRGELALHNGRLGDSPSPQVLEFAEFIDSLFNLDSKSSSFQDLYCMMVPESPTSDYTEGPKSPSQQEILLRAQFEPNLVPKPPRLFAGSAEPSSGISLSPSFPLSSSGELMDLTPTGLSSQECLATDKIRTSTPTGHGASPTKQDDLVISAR
Method in brief: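 Mouse brain membrane proteome (2 mg/mL) preincubated with inhibitor or DMSO vehicle for 30 min at r.t., then labelled with MB064 at 250 nM final for 20 min at r.t. and quenched in Laemmli buffer. Fluorescent bands were quantified against vehicle set to 100%, and IC50 was taken from a variable-slope log(inhibitor) vs normalized response fit. n = 3.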

[6] = tested on: Mus musculus; assay: Ex vivo inhibition of FP-TAMRA probe binding to carboxylesterase in mouse liver at 3 to 50 mg/kg, ip after 4 hrs by gel-based competitive activity based protein profiling assay; format: functional, organism-based
[7] = tested on: Mus musculus; assay: Inhibition of fasting-induced refeeding in 18 hrs fasted C57Bl/6J mouse at 50 mg/kg, ip administered as single dose 30 mins prior to refeeding measured up to 16 hrs; format: functional, organism-based
[8] = tested on: Mus musculus; assay: Toxicity in 18 hrs fasted C57Bl/6J mouse model of fasting-induced refeeding assessed as hypolocomotion at 50 mg/kg, ip administered as single dose 30 mins prior to refeeding measured after 24 hrs; format: organism-based; conditions: in vivo
[9] = target: T5, Diacylglycerol lipase-alpha (Homo sapiens) (UniProt Q9Y4D2); assay: Inhibition of DH379 probe binding to full length recombinant human DAGLalpha expressed in HEK293T cell membranes at 0.1 to 10000 nM after 30 mins by gel-based competitive activity based protein profiling assay; conditions: HEK-293T
T5 sequence (whole entry): T2 sequence (Q9Y4D2 whole entry)
Method in brief: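 Membranes from HEK293T cells transiently transfected with human DAGLα were preincubated with inhibitor, then labelled with DAGL-tailored probe DH379 (1 μM, 30 min). Readout was fluorescent SDS gel. Band intensity was normalized to vehicle (100%) and fitted with a variable-slope dose-response curve. n = 3.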

[10] = target: T6, Diacylglycerol lipase-beta (Homo sapiens) (UniProt Q8NCG7); assay: Inhibition of DH379 probe binding to full length recombinant human DAGLbeta expressed in HEK293T cell membranes at 0.1 to 10000 nM after 30 mins by gel-based competitive activity based protein profiling assay; conditions: HEK-293T
T6 sequence (whole entry): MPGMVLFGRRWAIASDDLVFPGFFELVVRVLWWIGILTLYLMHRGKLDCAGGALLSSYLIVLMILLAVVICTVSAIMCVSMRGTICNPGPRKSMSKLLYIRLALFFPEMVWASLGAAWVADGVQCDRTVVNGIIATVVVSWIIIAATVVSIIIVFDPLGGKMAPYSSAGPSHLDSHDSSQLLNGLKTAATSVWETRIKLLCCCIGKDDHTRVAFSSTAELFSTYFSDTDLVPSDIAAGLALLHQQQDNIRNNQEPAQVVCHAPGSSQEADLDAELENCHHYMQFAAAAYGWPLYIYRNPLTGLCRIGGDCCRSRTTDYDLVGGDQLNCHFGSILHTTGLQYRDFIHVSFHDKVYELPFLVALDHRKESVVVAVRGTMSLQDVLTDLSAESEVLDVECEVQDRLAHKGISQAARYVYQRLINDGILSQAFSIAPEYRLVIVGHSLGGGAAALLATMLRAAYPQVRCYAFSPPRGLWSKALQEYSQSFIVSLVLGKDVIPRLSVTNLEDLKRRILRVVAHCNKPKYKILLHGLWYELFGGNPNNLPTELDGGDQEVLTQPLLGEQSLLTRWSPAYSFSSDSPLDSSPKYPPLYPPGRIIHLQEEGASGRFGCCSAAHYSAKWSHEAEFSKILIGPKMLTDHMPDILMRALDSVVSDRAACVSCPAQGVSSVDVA
Method in brief: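 HEK293T cells transiently transfected with full-length human DAGLβ cDNA (PEI:DNA 3:1), harvested at 72h; membrane fraction diluted to 1 mg/mL protein. Inhibitor-treated membranes were labelled with DAGL-tailored probe DH379 (1 μM, 30 min), then run on fluorescent SDS-PAGE. Band intensity was normalised to vehicle (100%), and IC50 was fitted to log(inhibitor) vs normalised response with variable slope; n = 3.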

[11] = target: T2, Diacylglycerol lipase-alpha; assay: Inhibition of HT-01 probe binding to recombinant human DAGLalpha expressed in HEK293T cell membrane proteomes preincubated for 30 mins followed by HT-01 probe addition measured after 30 mins by gel-based competitive activity based protein profiling assay; format: cell membranes, HEK-293T

Row | SMILES | pIC50 [1] | pIC50 [2] | pIC50 [3] | pIC50 [4] | other results
1 | O=C(N1CCCCC1Cc1ccccc1)n1cc(C(O)(c2ccccc2)c2ccccc2)nn1 (configuration not stated) | 7.40 | 7.60 | 7.10 |  | 
2 | O=C(N1CCCC[C@@H]1Cc1ccccc1)n1cc(-c2ccc(-c3ccccc3)cc2)nn1 | 8.60 | 9.10 |  | 7.60 | pIC50 [5]: 8.10
3 | CCC1CCCCN1C(=O)n1cc(-c2ccc(-c3ccccc3)cc2)nn1 (configuration not stated) |  | 7.70 | 4.70 |  | 
4 | CCC1CCCCN1C(=O)n1ncc(C(O)(c2ccccc2)c2ccccc2)n1 (configuration not stated) |  | 7.20 | 4.90 |  | 
5 | C/C=C/[C@@H](O)C#N |  |  |  |  | inhibition [6]: Active; inhibition [7]: Active; Activity [8]: Toxic
6 | O=C(N1CCCCC1Cc1ccccc1)n1ncc(C(O)(c2ccccc2)c2ccccc2)n1 (configuration not stated) | 7.70 | 8.60 | 7.90 |  | inhibition [9]: Active; inhibition [10]: Active
7 | C/C=C/C=O [CROTONALDEHYDE] |  |  |  |  | inhibition [6]: Active; inhibition [7]: Active; Activity [8]: Toxic
8 | O=C(N1CCCC[C@H]1Cc1ccccc1)n1cc(-c2ccc(-c3ccccc3)cc2)nn1 | 6.20 | 7.40 |  | 6.10 | pIC50 [5]: 6.20
9 | O=C(N1CCCCC1Cc1ccccc1)n1cc(-c2ccc(-c3ccccc3)cc2)nn1 (racemic) | 7.40 | 8.20 to 8.90 |  | 6.90 | inhibition [9]: Active; pIC50 [11]: 5.64; inhibition [10]: Active
